This passage reports fold change (FC) results from ChEMBL document CHEMBL1799988, “Novel chalcone derivatives as potent Nrf2 activators in mice and human lung epithelial cells” (J Med Chem, 2011).

For experiment [1], the target named is T1, Nuclear factor erythroid 2-related factor 2 (Homo sapiens) (UniProt Q16236).
T1 sequence (whole entry): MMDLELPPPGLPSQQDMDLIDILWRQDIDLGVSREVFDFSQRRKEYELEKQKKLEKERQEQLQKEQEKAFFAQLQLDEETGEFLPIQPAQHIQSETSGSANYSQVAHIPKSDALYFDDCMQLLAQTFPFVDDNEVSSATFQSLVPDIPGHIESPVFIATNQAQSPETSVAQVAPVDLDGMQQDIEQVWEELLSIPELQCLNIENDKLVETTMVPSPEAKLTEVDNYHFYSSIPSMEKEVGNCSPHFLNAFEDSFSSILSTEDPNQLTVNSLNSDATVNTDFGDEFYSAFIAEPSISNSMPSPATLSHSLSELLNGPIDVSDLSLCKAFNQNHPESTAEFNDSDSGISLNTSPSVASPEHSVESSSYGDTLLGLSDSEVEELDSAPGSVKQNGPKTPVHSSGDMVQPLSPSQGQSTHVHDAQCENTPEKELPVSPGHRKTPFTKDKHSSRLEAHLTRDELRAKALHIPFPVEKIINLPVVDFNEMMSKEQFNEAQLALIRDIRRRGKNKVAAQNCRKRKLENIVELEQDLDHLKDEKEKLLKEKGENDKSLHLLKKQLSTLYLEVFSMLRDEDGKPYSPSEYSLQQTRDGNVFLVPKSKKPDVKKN
Put plainly: Induction of Nrf2-mediated GCLM gene expression in human BEAS2B cells at 10 uM after 16 hrs by RT-PCR analysis relative to untreated control. Format: functional, cell-based. Summed up: (§1)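 Beas-2B cells (DMEM:F12, 10% FBS) plated 24 h, then exposed to 10 µM compound in DMSO (final ≤0.1%) for 16 h; sulforaphane as positive control. Total RNA extracted, reverse transcribed with random hexamers, GCLM and NQO1 mRNA quantified by TaqMan qRT-PCR, fold change vs DMSO. Representative of 3 independent experiments, quadruplicate wells.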

In experiment [2] the target is T1, Nuclear factor erythroid 2-related factor 2 (Homo sapiens). The experiment can be described thus: Induction of Nrf2-mediated NQO1 gene expression in human BEAS2B cells at 10 uM after 16 hrs by RT-PCR analysis relative to untreated control. Format: functional, cell-based. Summed up:
as §1

Molecules are shown by their SMILES.

In the case of `O=C(/C=C/c1ccccc1[N+](=O)[O-])c1ccccc1`, the values for the fold change (FC) in experiment [1] and in experiment [2] were 2.1 and 1.6, respectively.
For `COc1ccc(C(=O)/C=C/c2ccccc2)cc1`, the fold change (FC) came to 1.9 in experiment [1] and 2.8 in experiment [2].
As for `COc1cc(OC)c(C(=O)/C=C/c2ccccc2[N+](=O)[O-])c(OC)c1`, the fold change (FC) was found to be 2.6 in experiment [1] and 2 in experiment [2].
Taken in the same sequence, the figures for `O=C(/C=C/c1ccc(C(F)(F)F)cc1)c1ccccc1` were 3.1 and 2.9.
Regarding `COc1cc(C(=O)/C=C/c2ccccc2[N+](=O)[O-])cc(OC)c1OC`, the values for the fold change (FC) in experiment [1] and in experiment [2] were 1.2 and 0.7, respectively.
For the compound `COc1ccc(C(=O)/C=C/c2ccc(C(F)(F)F)cc2)cc1OC`, the fold change (FC) in experiment [1] came to 3.5; in experiment [2] it was 2.7.
On to `COc1cc(OC)c(C(=O)/C=C/c2ccc(C(F)(F)F)cc2)c(OC)c1`, for which the fold change (FC) in experiment [1] and in experiment [2] was 2.4 each time.
Consider `COc1ccc(C(=O)/C=C/c2ccccc2)c(OC)c1`, for which the fold change (FC) is 2.7 in experiment [1] and 2.8 in experiment [2].
As to `COc1ccc(C(=O)/C=C/c2cccc(C(F)(F)F)c2)c(OC)c1OC`, the fold change (FC) in experiment [1] was 3.6; in experiment [2], 3.2.
Consider `COc1cccc(OC)c1C(=O)/C=C/c1cccc(C(F)(F)F)c1`, for which the results for the fold change (FC) in experiment [1] and in experiment [2] were 1.8 and 0.6, respectively.
For `COc1ccc(OC)c(C(=O)/C=C/c2cccc(C(F)(F)F)c2)c1`, the fold change (FC) in experiment [1] came to 1.8; in experiment [2] it was 0.8.
Taken in the same sequence, the figures for `COc1cc(C(=O)/C=C/c2cccc(C(F)(F)F)c2)cc(OC)c1OC` were 1.7 and 0.8.
With `COc1ccccc1C(=O)/C=C/c1ccccc1[N+](=O)[O-]`, the fold change (FC) in experiment [1] is 1.9; in experiment [2] it was 1.4.
With `O=C(/C=C/c1ccccc1)c1ccccc1`, the values for the fold change (FC) in experiment [1] and in experiment [2] were 0.7 and 1.8, respectively.
Taken in the same sequence, the figures for `COc1cc(OC)c(C(=O)/C=C/c2cccc(C(F)(F)F)c2)c(OC)c1` were 1.4 and 0.7.
As to `COc1ccc(C(=O)/C=C/c2cccc(C(F)(F)F)c2)c(OC)c1`, the fold change (FC) amounted to 4.6 in experiment [1] and 4 in experiment [2].
As to `COc1cc(OC)c(C(=O)/C=C/c2ccccc2)c(OC)c1`, the fold change (FC) stood at 3.1 in experiment [1] and 1.8 in experiment [2].
Regarding `COc1cccc(C(=O)/C=C/c2ccccc2)c1`, the figures for the fold change (FC) in experiment [1] and in experiment [2] were 1.5 and 2.4, respectively.
Consider `COc1ccc(OC)c(C(=O)/C=C/c2ccccc2[N+](=O)[O-])c1`, for which the fold change (FC) in experiment [1] worked out at 1.7; in experiment [2] it was 0.7.
As for `COc1ccc(OC)c(C(=O)/C=C/c2ccccc2C(F)(F)F)c1`, the figures for the fold change (FC) in experiment [1] and in experiment [2] were 4.4 and 2.7, respectively.
As for `O=C(/C=C/c1cccc(C(F)(F)F)c1)c1ccccc1`, the results for the fold change (FC) in experiment [1] and in experiment [2] were 3.1 and 2.8, respectively.
Turning to `COc1cccc(C(=O)/C=C/c2ccccc2[N+](=O)[O-])c1`, the figures for the fold change (FC) in experiment [1] and in experiment [2] were 2.9 and 2.7, respectively.
As for `COc1cc(C(=O)/C=C/c2ccccc2)cc(OC)c1OC`, the fold change (FC) in experiment [1] and in experiment [2] was 0.7 each time.
For `COc1ccc(C(=O)/C=C/c2ccccc2[N+](=O)[O-])c(OC)c1OC`, the fold change (FC) in experiment [1] stood at 2.9; in experiment [2], 3.3.
For the compound `COc1ccc(C(=O)/C=C/c2cccc(C(F)(F)F)c2)cc1OC`, the fold change (FC) was found to be 4.1 in experiment [1] and 2.9 in experiment [2].
As to `COc1ccc(C(=O)/C=C/c2ccccc2)c(OC)c1OC`, the fold change (FC) in experiment [1] and in experiment [2] was 2.4 throughout.
On to `COc1cccc(C(=O)/C=C/c2ccc(C(F)(F)F)cc2)c1`, for which the results for the fold change (FC) in experiment [1] and in experiment [2] were 2.9 and 3.1, respectively.
Take `COc1cccc(OC)c1C(=O)/C=C/c1ccccc1`: the fold change (FC) in experiment [1] was determined as 2.5; in experiment [2], 1.9.
